# Reference: ChEMBL document CHEMBL3232844, “Synthesis and structure activity relationships of schweinfurthin indoles” (2014)
# Key:
# Assay type in all cases: functional
# [1] = Cytotoxicity against human UACC62 cells
# In short: (§1)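 Cell line run as part of the 60-cell-line screening panel; growth inhibition was reported as a GI50 for each line.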
# HCC 2998 = assay: Cytotoxicity against human HCC2998 cells
# In short: (§2)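 Tested in a 60-cell-line human tumor panel screen; the read-out is growth inhibition, reported as GI50 for each cell line.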
# HOP-62 = assay: Cytotoxicity against human HOP62 cells; in short: as §2
# MDA-MB-231 = assay: Cytotoxicity against human MDA-MB-231 cells; in short: as §2
# M14 = assay: Cytotoxicity against human M14 cells; in short: as §2
# HL-60(TB) = assay: Cytotoxicity against human HL-60(TB) cells
# In short: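 Tested within the NCI 60-cell-line screen, with GI50 as the read-out. Values are the average of two independent experiments. The lowest concentration tested was 10 nM.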
# SN12C = assay: Cytotoxicity against human SN12C cells; in short: as §2
# [2] = Cytotoxicity against human UACC257 cells; in short: as §1
# KM12 = assay: Cytotoxicity against human KM12 cells; in short: as §2
# [3] = Cytotoxicity against human UO31 cells; in short: as §1
# SNB-75 = assay: Cytotoxicity against human SNB75 cells; in short: as §1
# [4] = Cytotoxicity against human OVCAR8 cells; in short: as §2
# 786-0 = assay: Cytotoxicity against human 786-0 cells; in short: as §2
# MCF7 = assay: Cytotoxicity against human MCF7 cells; in short: as §2
# NCI-H322M = assay: Cytotoxicity against human NCI-H322M cells; in short: as §2
# TK-10 = assay: Cytotoxicity against human TK10 cells; in short: as §1
# U-251 = assay: Cytotoxicity against human U251 cells; in short: as §1
# A549 = assay: Cytotoxicity against human A549 cells; in short: as §2
# RXF 393 = assay: Cytotoxicity against human RXF393 cells; in short: as §2
# HT-29 = assay: Cytotoxicity against human HT-29 cells; in short: as §2
# HCT-116 = assay: Cytotoxicity against human HCT116 cells; in short: as §2
# A498 = assay: Cytotoxicity against human A498 cells; in short: as §2
# [5] = read-out: pLC50 (the source's name) (converted)
structure (smiles),measurement,setting,value
CC1(C)[C@H](O)CC[C@@]2(C)Oc3c(O)cc(/C=C/c4cc(O)c5cc[nH]c5c4)cc3C[C@H]12,GI50,[1]; UACC-62,0.617 µM
same,CC50,"[1]; UACC-62, read-out: pLC50 (the source's name) (converted)",33.9 µM
same,TGI,"[1]; UACC-62, read-out: pTGI (converted)",6.46 µM
same,GI50,HCC 2998,3.16 µM
same,CC50,HCC 2998; [5],39.8 µM
same,TGI,HCC 2998; read-out: pTGI (converted),14.1 µM
same,GI50,HOP-62,0.631 µM
same,CC50,HOP-62; [5],> 100 µM
same,TGI,HOP-62; read-out: pTGI (converted),7.08 µM
same,GI50,MDA-MB-231,1.7 µM
same,LC50,MDA-MB-231,> 100 µM
same,TGI,MDA-MB-231; read-out: pTGI (converted),32.4 µM
same,GI50,M14,0.138 µM
same,CC50,M14; [5],8.32 µM
same,TGI,M14; read-out: pTGI (converted),0.646 µM
same,GI50,HL-60(TB),0.0437 µM
same,CC50,HL-60(TB); [5],> 100 µM
same,TGI,HL-60(TB); read-out: pTGI (converted),4.79 µM
same,GI50,SN12C,10.2 µM
same,LC50,SN12C,> 100 µM
same,TGI,SN12C; read-out: pTGI (converted),63.1 µM
same,GI50,[2]; UACC-257,3.8 µM
same,CC50,"[2]; UACC-257, read-out: pLC50 (the source's name) (converted)",66.1 µM
same,TGI,"[2]; UACC-257, read-out: pTGI (converted)",16.2 µM
same,GI50,KM12,0.447 µM
same,CC50,KM12; [5],7.76 µM
same,TGI,KM12; read-out: pTGI (converted),1.95 µM
same,GI50,[3]; UO-31,0.209 µM
same,LC50,[3]; UO-31,> 100 µM
same,TGI,"[3]; UO-31, read-out: pTGI (converted)",2 µM
same,GI50,SNB-75,0.01 µM
same,CC50,SNB-75; [5],56.2 µM
same,TGI,SNB-75; read-out: pTGI (converted),0.851 µM
same,GI50,[4]; OVCAR-8,4.79 µM
same,CC50,"[4]; OVCAR-8, read-out: pLC50 (the source's name) (converted)",> 100 µM
same,TGI,"[4]; OVCAR-8, read-out: pTGI (converted)",42.7 µM
same,GI50,786-0,0.0457 µM
same,LC50 (concentration killing 50% of cells),786-0,12.9 µM
same,TGI,786-0; read-out: pTGI (converted),1.17 µM
same,GI50,MCF7,1.35 µM
same,LC50,MCF7,> 100 µM
same,TGI,MCF7; read-out: pTGI (converted),16.2 µM
same,GI50,NCI-H322M,7.08 µM
same,CC50,NCI-H322M; [5],95.5 µM
same,TGI,NCI-H322M; read-out: pTGI (converted),33.9 µM
same,GI50,TK-10,3.55 µM
same,LC50,TK-10,> 100 µM
same,TGI,TK-10; read-out: pTGI (converted),34.7 µM
same,GI50,U-251,0.0891 µM
same,CC50,U-251; [5],> 100 µM
same,TGI,U-251; read-out: pTGI (converted),20 µM
same,GI50,A549,1 µM
same,CC50,A549; [5],55 µM
same,TGI,A549; read-out: pTGI (converted),8.32 µM
same,GI50,RXF 393,0.01 µM
same,LC50,RXF 393,0.389 µM
same,TGI,RXF 393; read-out: pTGI (converted),0.0246 µM
same,GI50,HT-29,1.17 µM
same,CC50,HT-29; [5],45.7 µM
same,TGI,HT-29; read-out: pTGI (converted),4.17 µM
same,GI50,HCT-116,0.617 µM
same,CC50,HCT-116; [5],8.13 µM
same,TGI,HCT-116; read-out: pTGI (converted),2.45 µM
same,GI50,A498,0.427 µM
same,CC50,A498; [5],46.8 µM
